Results taken from ChEMBL document CHEMBL1681716, “Novel dihydrothieno[2,3-e]indazole derivatives as IκB kinase inhibitors” (Bioorg Med Chem Lett, 2011).

Experiments:
[1] = test system: THP-1; experiment: Antiinflammatory activity in human THP1 cells assessed as inhibition of LPS-induced TNF-alpha production after 6 hrs by ELISA; settings: THP-1, 6 h
[2] = target: T1, Inhibitor of nuclear factor kappa-B kinase subunit beta (Homo sapiens, UniProt O14920); experiment: Inhibition of human IKK-beta by substrate phosphorylation assay
T1 sequence (O14920 whole entry): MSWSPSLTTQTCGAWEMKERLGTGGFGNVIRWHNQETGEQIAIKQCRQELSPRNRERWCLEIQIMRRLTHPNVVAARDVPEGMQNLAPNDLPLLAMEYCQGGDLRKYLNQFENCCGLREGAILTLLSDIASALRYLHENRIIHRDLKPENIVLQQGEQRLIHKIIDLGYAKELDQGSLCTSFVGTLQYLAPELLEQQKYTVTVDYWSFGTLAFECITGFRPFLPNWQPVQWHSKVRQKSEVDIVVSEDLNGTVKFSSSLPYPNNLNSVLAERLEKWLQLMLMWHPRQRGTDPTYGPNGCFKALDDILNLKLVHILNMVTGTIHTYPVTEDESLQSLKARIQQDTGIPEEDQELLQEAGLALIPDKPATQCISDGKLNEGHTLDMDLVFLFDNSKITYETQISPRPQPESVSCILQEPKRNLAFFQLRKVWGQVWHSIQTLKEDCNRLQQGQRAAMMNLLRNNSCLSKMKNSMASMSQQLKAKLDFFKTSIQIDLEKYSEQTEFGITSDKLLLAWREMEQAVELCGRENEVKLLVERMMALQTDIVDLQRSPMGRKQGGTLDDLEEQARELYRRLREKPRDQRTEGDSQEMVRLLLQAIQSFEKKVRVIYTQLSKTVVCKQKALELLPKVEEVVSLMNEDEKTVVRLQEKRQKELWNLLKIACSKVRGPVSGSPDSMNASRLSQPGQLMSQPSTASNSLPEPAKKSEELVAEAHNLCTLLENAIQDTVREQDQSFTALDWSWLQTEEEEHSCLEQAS
Procedure, shortened: (§1)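 Human IKK-α or IKK-β was tested on a biotinylated 21-residue IκBα peptide captured on avidin-coated plates and blocked with 3% BSA. Enzyme in 25 mM Tris pH 7.4, 2 mM DTT and 0.01% Tween 20 was preincubated with compound (1% DMSO) for 10 min at 25 °C. An ATP/MgCl₂ solution started the reaction, which ran 60 min at 25 °C. Phospho-IκBα was detected with a mouse monoclonal antibody, then HRP anti-mouse IgG and TMB.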

[3] = target: T2, Inhibitor of nuclear factor kappa-B kinase subunit alpha (Homo sapiens, UniProt O15111); experiment: Inhibition of human IKK-alpha by substrate phosphorylation assay
T2 sequence (O15111 whole entry): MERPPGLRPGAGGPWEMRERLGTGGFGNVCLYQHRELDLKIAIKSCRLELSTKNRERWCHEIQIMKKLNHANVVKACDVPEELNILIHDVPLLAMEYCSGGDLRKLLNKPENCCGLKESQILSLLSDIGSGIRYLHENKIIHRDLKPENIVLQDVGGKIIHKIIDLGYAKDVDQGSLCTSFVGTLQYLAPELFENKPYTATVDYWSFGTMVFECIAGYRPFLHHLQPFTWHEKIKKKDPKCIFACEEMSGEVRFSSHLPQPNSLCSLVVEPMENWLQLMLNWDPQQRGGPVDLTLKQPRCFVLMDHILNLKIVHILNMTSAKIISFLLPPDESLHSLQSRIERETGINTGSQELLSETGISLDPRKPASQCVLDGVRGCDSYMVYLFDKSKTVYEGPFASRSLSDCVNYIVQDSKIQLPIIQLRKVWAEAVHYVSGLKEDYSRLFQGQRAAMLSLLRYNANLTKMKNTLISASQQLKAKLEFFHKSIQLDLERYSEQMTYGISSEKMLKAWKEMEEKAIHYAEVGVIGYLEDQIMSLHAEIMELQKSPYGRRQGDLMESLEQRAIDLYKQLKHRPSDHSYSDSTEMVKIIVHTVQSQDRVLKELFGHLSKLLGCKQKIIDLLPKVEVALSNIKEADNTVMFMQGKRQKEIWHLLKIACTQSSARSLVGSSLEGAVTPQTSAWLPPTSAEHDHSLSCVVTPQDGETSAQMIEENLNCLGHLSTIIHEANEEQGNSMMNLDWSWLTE
Procedure, shortened: as §1

[4] = test system: Mus musculus; experiment: Antiinflammatory activity in po dosed DBA/2 mouse assessed as inhibition of LPS-stimulated plasma TNFalpha production pretreated 60 mins before LPS challenge measured after 90 mins by ELISA; assay type: functional, organism-based
Procedure, shortened: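 Female DBA/2 mice were given compound by oral gavage at 3 and 10 mg/kg. After 60 min, LPS in 0.2 mL saline was injected i.p. Plasma TNF-α was measured by ELISA 90 min after the LPS challenge.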

Row | Structure (SMILES) | IC50 [1] [µM] | IC50 [2] [µM] | IC50 [3] [µM] | inhibition [4]
1 | CN(CCn1cc2c(n1)CCc1c-2sc(NC(N)=O)c1C(N)=O)Cc1ccccc1 | 5.1 | 4.6 |  | 
2 | NC(=O)Nc1sc2c(c1C(N)=O)CCc1nn(C3CCCN(Cc4ccc(O)cc4F)C3)cc1-2 (stereo unspecified) | 0.7 | 0.9 |  | 
3 | NC(=O)Nc1sc2c(c1C(N)=O)CCc1nn(C3CCCN(Cc4ccc(Cl)cc4F)C3)cc1-2 (stereo unspecified) | 4.4 | 0.5 | 41 | 
4 | NC(=O)Nc1sc2c(c1C(N)=O)CCc1nn(C3CCCN(Cc4ccccc4)C3)cc1-2 (racemic) | 0.5 | 2.2 | > 100 | 
5 | NC(=O)Nc1sc2c(c1C(N)=O)CCc1nn(C3CN(Cc4ccccc4)C3)cc1-2 | 2.5 | 7.1 |  | 
6 | CC(C)n1cc2c(n1)CCc1c-2sc(NC(N)=O)c1C(N)=O | 4.6 | 2.3 |  | 
7 | NC(=O)Nc1sc2c(c1C(N)=O)CCc1c-2cnn1Cc1ccc(F)cc1 | 12 | 0.2 |  | 
8 | CN(C)CCn1cc2c(n1)CCc1c-2sc(NC(N)=O)c1C(N)=O |  | 8.8 |  | 
9 | CC(=O)Nc1ccc(CN2CCCC(n3cc4c(n3)CCc3c-4sc(NC(N)=O)c3C(N)=O)C2)c(F)c1 (stereo unspecified) |  | > 10 |  | 
10 | NC(=O)Nc1sc2c(c1C(N)=O)CCc1nn(C3CCCCN(Cc4ccccc4)C3)cc1-2 (racemic) |  | > 10 |  | 
11 | NC(=O)Nc1sc2c(c1C(N)=O)CCc1nn(C3CCCN(Cc4ccc(F)cc4F)C3)cc1-2 (stereo unspecified) | 0.8 | 1.7 | > 100 | Dose-dependent effect
12 | COCCn1cc2c(n1)CCc1c-2sc(NC(N)=O)c1C(N)=O |  | 11 |  | 
13 | NC(=O)Nc1sc2c(c1C(N)=O)CCc1nn(C3CCCN(Cc4cc(F)c(F)cc4F)C3)cc1-2 (stereo unspecified) | 0.3 | 3.1 |  | 
14 | NC(=O)Nc1sc2c(c1C(N)=O)CCc1nn(Cc3cccnc3)cc1-2 | 24 | 4.8 |  | 
15 | NC(=O)Nc1sc2c(c1C(N)=O)CCc1nn(Cc3ccccc3)cc1-2 | 5.6 | 4.2 |  | 
16 | NC(=O)Nc1sc2c(c1C(N)=O)CCc1nn(C3CCCN(Cc4ccc(N)cc4F)C3)cc1-2 (stereo unspecified) | 0.5 | 0.5 | 9 | 
17 | NC(=O)Nc1sc2c(c1C(N)=O)CCc1nn(Cc3ccccn3)cc1-2 | > 30 | 4.5 |  | 
18 | CCCn1cc2c(n1)CCc1c-2sc(NC(N)=O)c1C(N)=O | 5.2 | 2.9 |  | 

Further molecules by falling IC50 [2], results first:

Row | IC50 [1] [µM] | IC50 [2] [µM] | IC50 [3] [µM] | Structure (SMILES) | inhibition [4]
19 |  | 8.4 |  | CCCCCCn1cc2c(n1)CCc1c-2sc(NC(N)=O)c1C(N)=O | 
20 | 1.2 | 4.8 |  | NC(=O)Nc1sc2c(c1C(N)=O)CCc1nn(C3CCN(Cc4ccccc4)CC3)cc1-2 | 
21 | 1.7 | 3 |  | NC(=O)Nc1sc2c(c1C(N)=O)CCc1nn(C3CCN(Cc4ccccc4)C3)cc1-2 (racemic) | 
22 | 4 | 2.7 |  | CCCCn1cc2c(n1)CCc1c-2sc(NC(N)=O)c1C(N)=O | 
23 | 0.6 | 2.5 | > 100 | NC(=O)Nc1sc2c(c1C(N)=O)CCc1nn(C3CCCN(Cc4ccc(Cl)cc4)C3)cc1-2 (stereo unspecified) | 
24 | 9 | 2.3 |  | NC(=O)Nc1sc2c(c1C(N)=O)CCc1nn(Cc3ccncc3)cc1-2 | 
25 | 42 | 2.2 |  | CCCn1ncc2c1CCc1c-2sc(NC(N)=O)c1C(N)=O | 
26 | 3.8 | 1.9 | > 100 | COc1ccc(CN2CCCC(n3cc4c(n3)CCc3c-4sc(NC(N)=O)c3C(N)=O)C2)c(F)c1 (stereo unspecified) | 
27 | 2.5 | 0.9 |  | NC(=O)Nc1sc2c(c1C(N)=O)CCc1nn(Cc3ccc(F)cc3)cc1-2 | 
